In ChEMBL document CHEMBL4513216, “Probing the Open Global Health Chemical Diversity Library for Multistage-Active Starting Points for Next-Generation Antimalarials” (ACS Infect Dis, 2020):

Experiment: Toxicity liver stage against HepG2, at 10uM
Type: cell-based
Set-up: test concentration 10 uM, cell line HepG2-A16-CD81EGFP
Conditions: human, HepG2-A16-CD81EGFP cells; read-out: INHIBITION
Outline: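 Uninfected HepG2-A16-CD81EGFP cells, 3 × 10^3 per well, 1536-well, plated on prespotted compound at 10 μM final, parasite-free screening media added to match infected plates; puromycin 10 μM positive, DMSO 0.5% negative; run in parallel with 48 h PbLuc assay at 37 °C, 5% CO2; viability by CellTiter-Glo luminescence, normalized to controls.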

Row | SMILES | cytotoxicity at 10 µM [%]
1 | Cn1c(CO[C@H]2CN(S(C)(=O)=O)C[C@H]2F)nc2ccccc21 | -0.714
2 | CC(C)NC[C@H]1COCc2nc3cccnc3n21 | -5.38
3 | CC(C)CC(=O)N1CCC2(CC1)[C@@H]1CN(C(=O)N(C)C)C[C@@H]1C(=O)N2C | 4.85
4 | O=C(C1CCOCC1)N1CC[C@@H](O)[C@@H]1Cc1ccccc1 | 0.375
5 | CN(C)Cc1nn(C)c2c1CCN(C(=O)c1cccnc1)C2 | 6.24
6 | COc1cccc(N2CCN(CC(O)c3ccc(C)cc3)CC2)c1 (stereo unspecified) | -11.6
7 | CC(C)c1noc(C2CCN(S(=O)(=O)c3cccs3)CC2)n1 | 1.47
8 | O=c1[nH]c2ccc(S(=O)(=O)N(CCO)Cc3ccncc3)cc2[nH]1 | 1.07
9 | Cc1ccc2c(CC(=O)N3C[C@@H](O)[C@H](N(C)C)C3)coc2c1 | 10.4
10 | CC(=O)N1CCC(c2cncc(N3CCCCCC3)n2)CC1 | 11.3
11 | O=C(CC1CC1)N1CCC(O)(CN2CCN(c3ccccc3)CC2)C1 (stereo unspecified) | -11.2
12 | Cn1nccc1CN1CCCC(COc2ccccc2F)C1 (stereo unspecified) | -9.54
13 | COCC(=O)N1CCC(Cc2nccnc2-c2c(C)n[nH]c2C)C1 (stereo unspecified) | -11.7
14 | CN(C)CC1(O)CCN(S(=O)(=O)c2ccc(Cl)cc2)C1 (stereo unspecified) | -13.9
15 | Cc1ccsc1C(=O)N1CCCC(c2[nH]ncc2S(C)(=O)=O)C1 (stereo unspecified) | -5.39
16 | Nc1ncnc2c1ncn2[C@H]1CCN(Cc2ccsc2)CC[C@@H]1O | -4.25
17 | CCOCC1CCN(C(=O)C(c2c(F)cccc2F)N(C)C)CC1 (stereo unspecified) | -3.12
18 | CN(Cc1nnnn1C1CC1)CC1COc2ccccc2O1 (stereo unspecified) | -5.79
19 | Cc1nc(-c2cc(C(=O)NC(C)(C(=O)O)C(C)C)co2)cs1 (stereo unspecified) | 1.84
20 | OCCCNc1cccc(COC2CCCCC2)c1 | -0.23
21 | COCCCN1CCN(CC2CCCO2)CC1 (stereo unspecified) | -13.5

Row | SMILES | cytotoxicity at 10 µM [%]
22 | O=C1NCCCCC1NC(=O)N1CCc2ccccc21 (stereo unspecified) | -0.734
23 | Cc1nn(C)c(C)c1C1COCCN1C(=O)NC1CC1 (stereo unspecified) | 3.21
24 | O=C(c1sccc1-n1cnnn1)N1CCCCC1 | 6.56
25 | CCn1cnnc1CNC(=O)N1CCOC(c2ccccc2Cl)C1 (stereo unspecified) | 9.32
26 | Cc1ccccc1N1CCN(CCS(=O)(=O)c2ccc(Br)cc2)CC1 | 18.7
27 | CCn1nc(C)c(C(=O)N2CCC(Nc3ccc(C)nn3)CC2)c1C | 4.13
28 | COc1cc(NC(=O)c2ccc(F)cc2Cl)c(C(=O)N(C)C)cc1OC | -11.1
29 | CC(C)CNC(=O)c1ccc(NC(=O)NC(C)(C)CO)cc1Cl | 6.27
30 | CCn1nc(C)cc1C(=O)NCc1nc(C)no1 | 0.304
31 | COCCN(C)c1cnn(C)c(=O)c1Br | 1.09
32 | O=C(NCc1csc(Br)c1)Nc1cn[nH]c1 | 2.1
33 | O=C(NCc1cccnc1N1CCCCC1)c1ccc2[nH]nnc2c1 | -1.19
34 | COc1cc(CNC(C)Cn2ccnc2)cc2c1OCCO2 (stereo unspecified) | -94.1
35 | CCNC(=O)c1cnc(Cc2ccc(F)cc2)s1 | 4.44
36 | CC(CNC(=O)c1ccc(Cl)cc1I)N1CCCC1 (stereo unspecified) | -5.69
37 | CN(C)c1cc(C(=O)NCCc2nnc(-c3ccco3)[nH]2)ccn1 | -0.653
38 | CN(C)C(=O)Cc1nc(CN2CCOC(Cn3cccn3)C2)cs1 (stereo unspecified) | 0.743
39 | CN(Cc1nccn1CC(F)(F)F)C(=O)c1ccc(F)cc1F | 3.3
40 | NC(=O)C(CNC(=O)COCC(F)(F)F)Cc1ccc(F)cc1 (stereo unspecified) | -5.36
41 | Cc1ncsc1C(=O)Nc1cccc(OCC(F)F)n1 | -1.4
42 | CN(Cc1ccc(Cl)s1)C1CCCN(c2cccnn2)C1 (stereo unspecified) | -4.27

Row | SMILES | cytotoxicity at 10 µM [%]
43 | c1cnc(N2CCCC3(COCCN(c4nncs4)C3)C2)cn1 (stereo unspecified) | 1.77
44 | Cc1cn2c(=O)c(-c3ccnc(N[C@@H]4CCOC4)n3)cnc2s1 | -9.19
45 | CC(=O)N1CCC(n2ccc(-c3cnc(N4CCOCC4)nc3)n2)CC1 | -10.4
46 | OCC1(O)CCN(c2ccnc3c(C(F)(F)F)cccc23)CC1 | -14.8
47 | Cc1ccc(CN(CCN(C)C)Cc2ncc[nH]2)s1 | -10.5
48 | Cc1cc(NCCc2cnccn2)nc(-c2ccccc2O)n1 | 10.9
49 | Cc1noc(-c2ccc(N3CCC[C@H]3CO)nc2)n1 | 1.48
50 | CCOC(=O)N1CCCC2(CCN(Cc3ccccc3C#N)C2)C1 (stereo unspecified) | 3.37
51 | CC1=C(C(=O)N(C)Cc2n[nH]c3c2CCCCC3)C(C)NC(=O)N1 (stereo unspecified) | -0.178
52 | CCOCC1CCN(C(=O)C(c2ccc(F)cc2)N(C)C)CC1 (stereo unspecified) | 1.31
53 | CC(=O)N1C[C@H](NS(=O)(=O)N2CCOCC2)[C@@H](c2ccc(C)o2)C1 | -1.43
54 | CCCc1nc(C)cc(NC(C)Cc2cnccn2)n1 (stereo unspecified) | -0.166
55 | O=C(O)c1ccc(CNC(=O)C2CCN(C(=O)C3CCC3)CC2)s1 | 0.993
56 | CN(C)Cc1nnc(C2CCCN(c3cc(C(F)(F)F)ccn3)C2)n1C (stereo unspecified) | -11.9
57 | NC(=O)NCC(=O)N1CCCC(c2nccn2CC2CCC2)C1 (stereo unspecified) | -4.59
58 | Cc1ccsc1S(=O)(=O)N1CCc2c(c(C(=O)O)nn2CC2CC2)C1 | -0.714
59 | Cc1cc(-c2nn(C)c(Cl)c2CN2CCOC(C(=O)O)C2)no1 (stereo unspecified) | 4.04
60 | Cn1ncc(C2CC(=O)NCc3nc4ccccn4c32)c1C1CC1 (stereo unspecified) | 6.9
61 | Cc1cc(N[C@H](CO)COCc2ccccc2)n2nc(C)cc2n1 | 0.324
62 | CCOC(=O)N1CCC(NC(C)c2ccccc2-n2cccn2)CC1 (stereo unspecified) | -7.28
63 | O=C(NCc1nc(C2CCCCC2)no1)C1CC(=O)N(C2CCCC2)C1 (stereo unspecified) | 0.761

Row | SMILES | cytotoxicity at 10 µM [%]
64 | N#Cc1cccc(N2CCC3(CCC(=O)N(CCCO)C3)CC2)n1 | 2.11
65 | Cc1c[nH]c(CN(C)C(=O)c2ccc(CSc3nnc[nH]3)o2)n1 | 1.12
66 | CN1CCCN(CC(=O)N2CCc3[nH]c(-c4ccccc4)nc3C2)CC1 | -0.0342
67 | CC(O)c1cn(C2CCN(C(=O)C3(C)CCN(C)CC3)CC2)nn1 (stereo unspecified) | -0.293
68 | N#Cc1cccc(N2CCC3(CCC(=O)N(CC(N)=O)C3)CC2)n1 | 3.14
69 | NC(=O)c1cc(C2CCCN(C(=O)CCc3cccs3)C2)n[nH]1 (stereo unspecified) | 2.33
70 | CC(C)c1nnc2n1CCN(Cc1nc(-c3ccoc3)no1)C2 | -3.69
71 | Cc1ccccc1OCC(O)CN1CCC(Cn2cccn2)CC1 (stereo unspecified) | -0.972
72 | Cc1ccc(F)c(S(=O)(=O)NCc2cccc(C(=O)N3CCCC3)c2)c1 | -11.1
73 | Cc1cnn(CC2CCCN2C(=O)c2ccc3[nH]c(=O)[nH]c3c2)c1 (stereo unspecified) | -3.98
74 | CCn1cc(NC(=O)NCCN2CCc3ccccc3C2)cn1 | -2.87
75 | CN(C)c1ncccc1C(=O)N1CCCN(c2cccnn2)CC1 | 9.41
76 | CS(=O)(=O)N1CC2(CCN(C(=O)c3ccncc3)CC2)c2ccccc21 | 2.23
77 | CCS(=O)(=O)N1CCO[C@H]2[C@H](Oc3ncccc3F)CC[C@@H]21 | 2.63
78 | CC(=O)N1[C@H](CN(C)C)C[C@@H]2CN(C(=O)c3ccno3)CC[C@@H]21 | 4.35
79 | O=C(C1CC=CC1)N1CCC2(CCN(Cc3ccccn3)C2=O)C1 (stereo unspecified) | 0.908
80 | CN(Cc1ccco1)[C@@H]1CN(Cc2ccsc2)C[C@@H]2CCCO[C@@H]21 | 9.59
81 | CN(C)C(=O)CN1C(=O)CCC12CCN(Cc1ccsc1)CC2 | -3.13
